How the values were obtained:
[1] = molecular target: T1, 5-hydroxytryptamine receptor 1A (Homo sapiens) (UniProt P08908); assay: Displacement of [3H]8-OH-DPAT from human recombinant 5HT1A receptor expressed in CHO cells at 10 uM after 60 mins by liquid scintillation counting; type: cell-based
T1 sequence (whole entry): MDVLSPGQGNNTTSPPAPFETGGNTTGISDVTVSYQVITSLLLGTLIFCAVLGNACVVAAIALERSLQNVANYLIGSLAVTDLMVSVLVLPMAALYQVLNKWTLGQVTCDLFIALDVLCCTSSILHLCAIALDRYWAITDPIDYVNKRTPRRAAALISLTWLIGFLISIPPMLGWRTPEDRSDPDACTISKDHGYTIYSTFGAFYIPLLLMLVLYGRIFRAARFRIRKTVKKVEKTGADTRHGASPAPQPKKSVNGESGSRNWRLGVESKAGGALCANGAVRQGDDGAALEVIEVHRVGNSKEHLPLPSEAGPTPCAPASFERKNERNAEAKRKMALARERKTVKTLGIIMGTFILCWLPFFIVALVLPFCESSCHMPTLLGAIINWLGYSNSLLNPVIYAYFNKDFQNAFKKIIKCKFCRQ
How it was run: (§1)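 Radioligand binding panel run by a contract lab (CEREP). Percent inhibition of specific radioligand binding was measured at a single primary test concentration of 10.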

[2] = molecular target: Adrenergic receptor alpha-1 (Rattus norvegicus) (UniProt P15823+P23944+P43140); assay: Displacement of [3H]Prazosin from rat alpha1 adrenergic receptor at 10 uM after 60 mins by liquid scintillation counting; how it was run: as §1
[3] = tested on: Mus musculus; assay: Antidepressant activity in mouse assessed as decrease in immobility at 20 mg/kg, po administered 30 mins prior to testing by tail suspension test relative to vehicle control; type: functional; parameters: scale not given: the % may be the effect or the level left
How it was run: (§2)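 Oral doses of 10–50 mg/kg (three doses) were given once, 30 min before testing. Mice were hung by adhesive tape 1 cm from the tail tip, 75 cm above the tabletop. Immobility was recorded for 5 min, scored blind, 10–12 mice per group, against vehicle controls. One-way ANOVA with Scheffe post hoc test; p<0.05 significant.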

[4] = molecular target: D(3) dopamine receptor (Homo sapiens) (UniProt P35462); assay: Displacement of [3H]Methylspiperone from human recombinant dopamine D3 receptor expressed in CHO cells at 10 uM after 60 mins by liquid scintillation counting; type: cell-based; how it was run: as §1
[5] = molecular target: Histamine H1 receptor (Cavia porcellus) (UniProt P31389); assay: Displacement of [3H]Pyrilamin from guinea pig histamine H1 receptor at 10 uM after 10 mins by liquid scintillation counting; how it was run: as §1
[6] = molecular target: 5-hydroxytryptamine receptor 7 (Homo sapiens) (UniProt P34969); assay: Displacement of [3H]LSD from human recombinant 5HT7 receptor expressed in CHO cells at 10 uM after 120 mins by liquid scintillation counting; type: cell-based; how it was run: as §1
[7] = molecular target: Sodium-dependent dopamine transporter (Homo sapiens, UniProt Q01959); assay: Inhibition of [3H]dopamine uptake at human DAT expressed in HEK293 cells after 10 mins by scintillation counting
[8] = molecular target: Sodium-dependent serotonin transporter (Homo sapiens, UniProt P31645); assay: Inhibition of [3H]serotonin uptake at human SERT expressed in HEK293 cells after 10 min by scintillation counting
[9] = molecular target: Histamine H2 receptor (Homo sapiens) (UniProt P25021); assay: Displacement of [I125}APT from histamine H2 receptor at 10 uM; how it was run: as §1
[10] = molecular target: Beta-2 adrenergic receptor (Homo sapiens) (UniProt P07550); assay: Displacement of [3H](-)CGP12177 beta2 adrenergic receptor at 10 uM; how it was run: as §1
[11] = molecular target: Adrenergic receptor alpha-2 (Rattus norvegicus) (UniProt P22086+P19328+P22909); assay: Displacement of [3H]RX821002 from rat alpha2 adrenergic receptor at 10 uM after 30 mins by liquid scintillation counting; how it was run: as §1
[12] = molecular target: 5-hydroxytryptamine receptor 2A (Homo sapiens) (UniProt P28223); assay: Displacement of [3H]Ketanserin from human recombinant 5HT2A receptor expressed in CHO cells at 10 uM after 15 mins by liquid scintillation counting; type: cell-based; how it was run: as §1
[13] = molecular target: Beta-1 adrenergic receptor (Homo sapiens) (UniProt P08588); assay: Displacement of [3H](-)CGP12177 beta1 adrenergic receptor at 10 uM; how it was run: as §1
[14] = molecular target: Sodium-dependent noradrenaline transporter (Homo sapiens, UniProt P23975); assay: Inhibition of [3H]noradrenaline uptake at human NET expressed in HEK293 cells after 10 mins by scintillation counting
[15] = molecular target: T2, Muscarinic acetylcholine receptor M2 (Homo sapiens) (UniProt P08172); assay: Displacement of [3H]AF-DX384 from M2 receptor at 10 uM; how it was run: as §1
T2 sequence (whole entry): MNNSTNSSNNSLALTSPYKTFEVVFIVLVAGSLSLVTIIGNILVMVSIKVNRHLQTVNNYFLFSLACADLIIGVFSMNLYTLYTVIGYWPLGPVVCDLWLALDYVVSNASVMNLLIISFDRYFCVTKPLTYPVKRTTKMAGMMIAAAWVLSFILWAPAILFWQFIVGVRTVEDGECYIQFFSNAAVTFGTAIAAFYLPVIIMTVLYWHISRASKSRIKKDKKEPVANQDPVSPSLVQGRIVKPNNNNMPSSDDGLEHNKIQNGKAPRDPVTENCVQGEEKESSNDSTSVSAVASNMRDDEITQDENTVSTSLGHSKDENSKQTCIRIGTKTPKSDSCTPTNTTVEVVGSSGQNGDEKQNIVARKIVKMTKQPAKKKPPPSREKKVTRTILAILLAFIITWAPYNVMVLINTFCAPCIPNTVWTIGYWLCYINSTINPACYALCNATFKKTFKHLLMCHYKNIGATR

[16] = tested on: Mus musculus; assay: Antidepressant activity in mouse assessed as decrease in immobility at 10 mg/kg, po administered 30 mins prior to testing by tail suspension test relative to vehicle control; type: functional; parameters: scale not given: the % may be the effect or the level left; how it was run: as §2
[17] = molecular target: 5-hydroxytryptamine receptor 1B (Homo sapiens) (UniProt P28222); assay: Displacement of [I125]CYP from 5HT1B receptor at 10 uM; how it was run: as §1
[18] = tested on: Mus musculus; assay: Antidepressant activity in po dosed mouse assessed as decrease in immobility administered 30 mins prior to testing by tail suspension test relative to vehicle control; type: functional, organism-based; how it was run: as §2

Chain of Sodium-dependent dopamine transporter (Q01959 whole entry): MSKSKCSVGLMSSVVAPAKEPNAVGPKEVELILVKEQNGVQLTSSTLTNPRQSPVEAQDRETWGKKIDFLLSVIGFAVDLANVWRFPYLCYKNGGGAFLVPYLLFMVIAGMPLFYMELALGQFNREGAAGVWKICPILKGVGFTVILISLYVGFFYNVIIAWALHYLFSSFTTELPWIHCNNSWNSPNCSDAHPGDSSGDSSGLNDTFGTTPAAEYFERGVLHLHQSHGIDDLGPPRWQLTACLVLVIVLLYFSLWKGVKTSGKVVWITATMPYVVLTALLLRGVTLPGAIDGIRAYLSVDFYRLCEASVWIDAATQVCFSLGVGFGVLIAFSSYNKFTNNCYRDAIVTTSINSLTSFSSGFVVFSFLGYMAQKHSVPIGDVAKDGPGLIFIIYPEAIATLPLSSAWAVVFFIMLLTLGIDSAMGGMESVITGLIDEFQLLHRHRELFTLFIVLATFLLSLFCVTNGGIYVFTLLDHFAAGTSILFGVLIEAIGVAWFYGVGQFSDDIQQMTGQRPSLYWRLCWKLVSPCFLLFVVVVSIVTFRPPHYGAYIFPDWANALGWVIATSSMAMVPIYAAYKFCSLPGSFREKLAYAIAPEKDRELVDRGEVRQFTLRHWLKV
Chain of 5-hydroxytryptamine receptor 7 (Homo sapiens) (P34969 whole entry): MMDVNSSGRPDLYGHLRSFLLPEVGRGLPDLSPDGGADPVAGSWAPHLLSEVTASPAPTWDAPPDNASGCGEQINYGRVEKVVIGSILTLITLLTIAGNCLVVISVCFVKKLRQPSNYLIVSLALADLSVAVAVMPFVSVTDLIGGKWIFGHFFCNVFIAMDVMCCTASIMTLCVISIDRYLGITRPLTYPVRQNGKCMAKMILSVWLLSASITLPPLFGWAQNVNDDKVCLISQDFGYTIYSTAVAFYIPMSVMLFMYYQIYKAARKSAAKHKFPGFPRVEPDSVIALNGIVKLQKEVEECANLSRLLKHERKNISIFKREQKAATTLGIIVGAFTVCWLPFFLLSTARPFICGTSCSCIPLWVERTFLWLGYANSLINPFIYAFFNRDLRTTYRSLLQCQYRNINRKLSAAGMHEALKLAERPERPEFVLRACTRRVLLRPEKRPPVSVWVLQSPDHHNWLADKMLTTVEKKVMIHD
Chain of Histamine H2 receptor (Homo sapiens) (P25021 whole entry): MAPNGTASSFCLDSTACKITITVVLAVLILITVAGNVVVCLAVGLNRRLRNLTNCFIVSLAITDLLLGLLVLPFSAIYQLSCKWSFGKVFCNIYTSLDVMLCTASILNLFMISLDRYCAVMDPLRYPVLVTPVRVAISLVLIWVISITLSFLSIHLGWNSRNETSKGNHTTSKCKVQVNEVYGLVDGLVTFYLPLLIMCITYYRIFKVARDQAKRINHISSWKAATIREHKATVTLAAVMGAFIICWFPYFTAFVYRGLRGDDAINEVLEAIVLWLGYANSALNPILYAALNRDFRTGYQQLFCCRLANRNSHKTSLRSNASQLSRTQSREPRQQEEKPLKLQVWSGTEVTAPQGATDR
Chain of Beta-1 adrenergic receptor (Homo sapiens) (P08588 whole entry, looked up): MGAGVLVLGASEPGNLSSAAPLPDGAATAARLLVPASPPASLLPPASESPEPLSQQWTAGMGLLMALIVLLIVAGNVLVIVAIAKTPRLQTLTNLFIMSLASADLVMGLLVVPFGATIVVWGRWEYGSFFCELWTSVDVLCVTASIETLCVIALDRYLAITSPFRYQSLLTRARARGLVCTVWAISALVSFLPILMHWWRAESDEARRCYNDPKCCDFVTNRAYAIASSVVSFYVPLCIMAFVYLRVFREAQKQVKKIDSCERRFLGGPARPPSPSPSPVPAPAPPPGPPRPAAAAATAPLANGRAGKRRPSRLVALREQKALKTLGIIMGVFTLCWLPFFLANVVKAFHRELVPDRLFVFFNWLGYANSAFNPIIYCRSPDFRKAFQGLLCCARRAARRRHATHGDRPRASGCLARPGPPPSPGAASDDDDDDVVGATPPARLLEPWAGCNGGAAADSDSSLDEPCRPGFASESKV
Chain of Sodium-dependent serotonin transporter (P31645 whole entry): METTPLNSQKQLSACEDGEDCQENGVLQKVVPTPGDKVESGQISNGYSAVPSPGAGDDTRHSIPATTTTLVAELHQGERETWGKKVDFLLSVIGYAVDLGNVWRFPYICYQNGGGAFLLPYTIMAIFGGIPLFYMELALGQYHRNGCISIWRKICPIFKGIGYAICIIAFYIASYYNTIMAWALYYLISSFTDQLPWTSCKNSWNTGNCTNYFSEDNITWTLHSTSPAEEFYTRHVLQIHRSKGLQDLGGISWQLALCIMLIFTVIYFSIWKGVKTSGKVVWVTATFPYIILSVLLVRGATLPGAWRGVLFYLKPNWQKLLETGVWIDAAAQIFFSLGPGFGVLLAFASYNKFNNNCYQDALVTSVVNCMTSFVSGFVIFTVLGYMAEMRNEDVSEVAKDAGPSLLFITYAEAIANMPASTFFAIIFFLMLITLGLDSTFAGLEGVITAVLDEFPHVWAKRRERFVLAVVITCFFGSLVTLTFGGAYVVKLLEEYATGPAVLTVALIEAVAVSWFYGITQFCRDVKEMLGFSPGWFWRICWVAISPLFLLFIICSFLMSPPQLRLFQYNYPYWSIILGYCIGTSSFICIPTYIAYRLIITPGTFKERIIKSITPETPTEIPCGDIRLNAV
Chain of 5-hydroxytryptamine receptor 2A (Homo sapiens) (P28223 whole entry): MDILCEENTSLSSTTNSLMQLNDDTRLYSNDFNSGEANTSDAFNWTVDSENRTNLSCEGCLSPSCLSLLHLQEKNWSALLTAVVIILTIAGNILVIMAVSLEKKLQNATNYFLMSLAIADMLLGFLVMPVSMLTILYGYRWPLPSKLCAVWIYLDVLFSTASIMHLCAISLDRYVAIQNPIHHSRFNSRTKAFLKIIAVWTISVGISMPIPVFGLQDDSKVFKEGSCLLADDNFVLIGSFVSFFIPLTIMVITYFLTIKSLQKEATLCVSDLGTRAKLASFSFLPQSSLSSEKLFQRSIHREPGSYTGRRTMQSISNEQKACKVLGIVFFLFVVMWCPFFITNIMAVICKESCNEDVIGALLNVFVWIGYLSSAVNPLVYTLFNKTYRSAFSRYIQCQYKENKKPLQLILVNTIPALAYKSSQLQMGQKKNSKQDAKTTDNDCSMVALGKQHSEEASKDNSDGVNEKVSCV
Chain of D(3) dopamine receptor (Homo sapiens) (P35462 whole entry): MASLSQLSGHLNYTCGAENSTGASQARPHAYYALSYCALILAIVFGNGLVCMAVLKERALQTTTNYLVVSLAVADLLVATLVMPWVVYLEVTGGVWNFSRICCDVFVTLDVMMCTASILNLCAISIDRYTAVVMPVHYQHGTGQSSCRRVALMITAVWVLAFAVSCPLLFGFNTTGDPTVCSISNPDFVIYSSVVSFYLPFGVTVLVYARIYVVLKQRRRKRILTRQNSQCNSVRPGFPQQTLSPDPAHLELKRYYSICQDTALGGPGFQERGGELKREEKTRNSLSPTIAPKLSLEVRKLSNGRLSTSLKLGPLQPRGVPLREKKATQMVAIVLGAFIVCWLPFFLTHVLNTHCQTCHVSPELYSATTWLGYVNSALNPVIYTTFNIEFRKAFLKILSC
Chain of Beta-2 adrenergic receptor (Homo sapiens) (P07550 whole entry, looked up): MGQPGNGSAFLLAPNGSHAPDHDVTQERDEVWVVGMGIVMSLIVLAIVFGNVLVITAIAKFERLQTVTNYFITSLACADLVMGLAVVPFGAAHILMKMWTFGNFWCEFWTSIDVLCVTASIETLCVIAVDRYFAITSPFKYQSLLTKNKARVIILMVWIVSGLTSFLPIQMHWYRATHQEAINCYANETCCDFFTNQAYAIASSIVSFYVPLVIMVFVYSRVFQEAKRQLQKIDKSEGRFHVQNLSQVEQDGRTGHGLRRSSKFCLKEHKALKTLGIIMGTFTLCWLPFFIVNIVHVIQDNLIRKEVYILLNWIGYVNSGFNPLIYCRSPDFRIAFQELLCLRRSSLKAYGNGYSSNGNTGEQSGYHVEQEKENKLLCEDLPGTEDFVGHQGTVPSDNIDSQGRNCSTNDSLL
Chain of Histamine H1 receptor (Cavia porcellus) (P31389 whole entry): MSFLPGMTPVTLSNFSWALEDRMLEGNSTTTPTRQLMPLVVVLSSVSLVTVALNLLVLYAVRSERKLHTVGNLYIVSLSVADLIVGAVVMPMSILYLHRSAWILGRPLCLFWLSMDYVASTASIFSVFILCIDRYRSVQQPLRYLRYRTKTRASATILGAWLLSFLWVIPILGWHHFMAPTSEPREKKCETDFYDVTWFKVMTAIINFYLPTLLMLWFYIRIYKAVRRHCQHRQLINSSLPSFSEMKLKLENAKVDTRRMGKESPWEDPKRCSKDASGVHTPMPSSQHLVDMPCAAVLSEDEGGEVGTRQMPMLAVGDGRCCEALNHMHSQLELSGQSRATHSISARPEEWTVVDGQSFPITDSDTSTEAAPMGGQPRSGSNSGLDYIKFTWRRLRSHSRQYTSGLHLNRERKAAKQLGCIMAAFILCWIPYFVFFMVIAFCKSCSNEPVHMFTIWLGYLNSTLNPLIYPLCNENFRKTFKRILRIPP
Chain of 5-hydroxytryptamine receptor 1B (Homo sapiens) (P28222 whole entry): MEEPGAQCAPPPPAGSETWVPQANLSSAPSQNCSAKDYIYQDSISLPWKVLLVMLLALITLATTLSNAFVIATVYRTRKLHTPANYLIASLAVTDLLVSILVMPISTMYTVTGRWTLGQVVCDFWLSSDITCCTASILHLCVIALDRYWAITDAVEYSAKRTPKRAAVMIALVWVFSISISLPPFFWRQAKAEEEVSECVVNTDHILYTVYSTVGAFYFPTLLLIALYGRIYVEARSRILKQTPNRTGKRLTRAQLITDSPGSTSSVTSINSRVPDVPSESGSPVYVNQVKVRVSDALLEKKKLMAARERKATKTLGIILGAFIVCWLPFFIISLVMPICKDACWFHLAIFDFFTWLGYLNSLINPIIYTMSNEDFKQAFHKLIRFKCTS

inhibition [1] [%] | inhibition [2] [%] | inhibition [4] [%] | inhibition [5] [%] | inhibition [6] [%] | IC50 [7] [nM] | IC50 [8] [nM] | inhibition [9] [%] | inhibition [10] [%] | inhibition [11] [%] | inhibition [12] [%] | inhibition [13] [%] | IC50 [14] [nM] | inhibition [15] [%] | inhibition [17] [%] | Compound | Activity [3] [%] | Activity [16] [%] | Activity [18]
65.4 | 0.8 | 1.2 | 0.1 | 43.5 | 491 | 255 | 8.2 | 16.7 | 32.5 | 31.5 | 41.2 | 327 | 6.5 | – | OC(CCN1CC=C(Cc2ccccc2)CC1)c1cc2ccccc2s1 (racemic) | 21 | 14 | –
27.3 | 84.3 | 4.6 | 12.5 | 19.2 | 564 | 337 | 6.7 | 14.7 | 43.5 | 0.9 | 15.3 | 265 | 16.5 | 9.7 | OC(CCN1CCC(O)(Cc2ccccc2)CC1)c1ccc(Cl)c(Cl)c1 (racemic) | 42 | 33 | Dose-dependent effect
10.3 | 35.6 | 10.3 | 31.2 | 0.5 | 689 | 425 | 15.6 | 62.3 | 16.2 | 4.8 | 58.9 | 178 | 7.9 | 0.6 | OC(CCN1CC=C(Cc2ccccc2)CC1)c1ccc(Cl)c(Cl)c1 (racemic) | 51 | 24 | –
33.4 | 51.2 | 3.5 | 45.3 | 29.7 | 566 | 171 | 14.9 | 49.8 | 27.3 | 42.6 | 33.4 | 385 | 3.7 | 6.5 | OC(CCN1CC=C(Cc2ccccc2)CC1)c1csc2ccccc12 (racemic) | 51 | 32 | Dose-dependent effect
46.5 | 45.6 | 11.3 | 10.6 | 5.8 | 346 | 265 | 33.2 | 28.5 | 32.9 | 15.6 | 46.7 | 420 | 12.9 | 10.2 | COc1ccc2cc(C(O)CCN3CC=C(Cc4ccccc4)CC3)ccc2c1Cl (racemic) | 42 | 21 | Dose-dependent effect
